Results: ChEMBL document CHEMBL1255381, “Golgicide A reveals essential roles for GBF1 in Golgi assembly and function” (Nat Chem Biol, 2009)
Calls of active or inactive are those of the source. The calls are words filed in the database; no cut-off is given here.

Legend:
Vero [1] = test: Effect on BIG2 distribution from golgi in african green monkey Vero cells by immunofluorescence method; type: functional, cell-based; details: Chlorocebus sabaeus
Vero [2] = test: Inhibition of GBF1 M832L in african green monkey Vero cells assessed as inhibition of StxB-SS retrogade transport from endosomes to TGN at 10 uM by immunofluorescence method; type: cell-based; details: Chlorocebus sabaeus
MDCK [3] = test: Induction of betaCOP distribution from golgi membranes in MDCK cells at 10 uM after 1 hr by immunofluorescence method; type: functional, cell-based; details: Canis lupus familiaris
Procedure, shortened: (§1)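 MDCK cells (EMEM, 10% FCS) and Vero cells, untreated or given compound 10 μM for 1 h; fixed and immunostained for βCOP and Golgi markers; distribution compared by immunofluorescence.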

Vero [4] = test: Induction of GBF1 in african green monkey Vero cells assessed as punctate and diffuse distribution of cis-Golgi marker GM130 from TGN at 10 uM after 1 hr by immunofluorescence method; type: cell-based; details: Chlorocebus sabaeus
Vero [5] = test: Inhibition of GBF1 in african green monkey Vero cells assessed as induction of betaCOP dispersal from golgi membranes at 10 uM after 5 mins by immunofluorescence method; type: cell-based; details: Chlorocebus sabaeus
Vero [6] = test: cells; type: functional, cell-based; details: Chlorocebus sabaeus, 0.5 h
Vero [7] = test: Inhibition of GBF1 Q845A mutant in african green monkey Vero cells mutant assessed as effect on change in golgi morphology at 10 uM after 1 hr by immunofluorescence method; type: cell-based; details: Chlorocebus sabaeus
Procedure, shortened: (§2)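 Vero cells transiently transfected (Lipofectamine 2000) with HA-tagged GBF1 wild type or R843A, K844A, Q845A or N846A mutant; after 36 h exposed 60 min to compound 10 μM, fixed, stained anti-HA and anti-giantin; Golgi morphology scored in expressing cells.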

Vero [8] = test: Inhibition of GBF1 in african green monkey Vero cells assessed as giantin positive punctate structures in contact with Sec31-positive ER exit site at 10 uM after 1 hr by immunofluorescence method; type: cell-based; details: Chlorocebus sabaeus
Procedure, shortened: (§3)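 Vero cells given BFA 10 μg/ml or compound 10 μM for 60 min, fixed, co-stained for giantin and ER exit site marker Sec31; giantin puncta relative to ERES scored by immunofluorescence.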

Vero [9] = test: Inhibition of Arf1 in african green monkey Vero cells assessed as decrease in Arf1-GTP levels at 10 ug/ml after 1 hr; type: cell-based; details: Chlorocebus sabaeus
Procedure, shortened: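 Vero cells transduced with adenoviral Arf1-V5, alone or with GBF1-ML-HA; next day reseeded, then 45 min at 37°C with medium, BFA 10 µg/ml or compound 10 μM. Lysates pulled down with GGA3 VHS-GAT-GST on glutathione agarose, 30 min 4°C; Arf1-GTP by anti-V5 Western, band densitometry, duplicate experiments averaged.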

Vero [10] = test: Effect on disruption of microtubules in african green monkey Vero cells at 10 uM after 30 mins by immunofluorescence method; type: functional, cell-based; details: Chlorocebus sabaeus
Procedure, shortened: (§4)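 Vero cells (DMEM, 10% FCS, 1% nonessential amino acids, 37°C, 5% CO2) exposed 30 min at 37°C to compound, DMSO, nocodazole or cytochalasin B; fixed and immunostained for microtubules or actin; scored by immunofluorescence microscopy.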

Vero [11] = test: Inhibition of GBF1-M832L mutant in african green monkey Vero cells assessed as colocalization of tsVSVG-GFP with […] at 10 uM by immunofluorescence method; type: cell-based; details: Chlorocebus sabaeus
Vero [12] = test: Inhibition of GBF1 in african green monkey Vero cells assessed as colocalization of tsVSVG-GFP with […] at 10 uM by immunofluorescence method; type: cell-based; details: Chlorocebus sabaeus
Vero [13] = test: Inhibition of Arf1 in african green monkey Vero cells assessed as giantin positive punctate structures in contact with Sec31-positive ER exit site at 10 ug/ml after 1 hr by immunofluorescence method; type: cell-based; details: Chlorocebus sabaeus; procedure, shortened: as §3
Vero [14] = test: Inhibition of GBF1 in african green monkey Vero cells assessed as tsVSVG-GFP transport to plasma membrane at 10 uM by immunofluorescence method; type: cell-based; details: Chlorocebus sabaeus
Procedure, shortened: (§5)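 Vero cells co-transfected with tsVSVG-GFP (ts045) and optionally GBF1-HA WT or M832L; held 12-16 h at 42°C for ER arrest, then cycloheximide 100 µg/ml plus compound 10 µM or BFA 10 µg/ml, shifted to 32°C for various times (up to 4 h); fixed, anti-HA stained, transport imaged.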

Vero [15] = test: Inhibition of GBF1 in african green monkey Vero cells assessed as rapid GGA3 dispersal from trans golgi network at 10 uM after 5 mins by immunofluorescence method; type: cell-based; details: Chlorocebus sabaeus
Vero [16] = test: Inhibition of GBF1 M832L mutant in african green monkey Vero cells assessed as effect on GM130 localization from golgi at 100 uM by immunofluorescence method; type: cell-based; details: Chlorocebus sabaeus
Vero [17] = test: Effect on BIG1 distribution from golgi in african green monkey Vero cells by immunofluorescence method; type: functional, cell-based; details: Chlorocebus sabaeus
Vero [18] = test: Inhibition of GBF1 in african green monkey Vero cells assessed as Arf1 activation at 10 uM after 1 hr; type: cell-based; details: Chlorocebus sabaeus
Vero [19] = test: Inhibition of GBF1 in african green monkey Vero cells overexpressing BIG1 assessed as distribution of trans-Golgi marker TGN46 from TGN at 10 uM after 1 hr by immunofluorescence method; type: cell-based; details: Chlorocebus sabaeus
Vero [20] = test: Inhibition of GBF1 in african green monkey Vero cells assessed as colocalization with ERGIC-53 marker in ER-golgi intermediate compartment by immunofluorescence method; type: cell-based; details: Chlorocebus sabaeus
MDCK [21] = test: Effect on golgi morphology in MDCK cells at 10 uM after 1 hr by immunofluorescence method; type: functional, cell-based; details: Canis lupus familiaris; procedure, shortened: as §1
Vero [22] = test: Inhibition of GBF1-M832L mutant mediated NPY-GFP secretion in african green monkey Vero cells at 10 uM by immunofluorescence method; type: cell-based; details: Chlorocebus sabaeus
Vero [23] = test: Inhibition of GBF1 R843A mutant in african green monkey Vero cells mutant assessed as effect on change in golgi morphology at 10 uM after 1 hr by immunofluorescence method; type: cell-based; details: Chlorocebus sabaeus; procedure, shortened: as §2
Vero [24] = test: Effect on transit of transferrin through endocytic and recycling pathway in african green monkey Vero cells at 10 uM after 1 hr by immunofluorescence method; type: functional, cell-based; details: Chlorocebus sabaeus
Vero [25] = test: Inhibition of Arf1 in african green monkey Vero cells assessed as punctate and diffuse distribution of medial-Golgi marker giantin at 10 ug/ml after 1 hr by immunofluorescence method; type: cell-based; details: Chlorocebus sabaeus
Vero [26] = test: Effect on depolymerization of actin microfilaments in african green monkey Vero cells at 10 uM after 30 mins by immunofluorescence method; type: functional, cell-based; details: Chlorocebus sabaeus; procedure, shortened: as §4
Vero [27] = test: Inhibition of Arf1 in african green monkey Vero cells assessed as inhibition of StxB-SS retrogade transport from endosomes to TGN at 10 ug/ml by immunofluorescence method; type: cell-based; details: Chlorocebus sabaeus
Vero [28] = test: Inhibition of GBF1 N846A mutant in african green monkey Vero cells mutant assessed as effect on change in golgi morphology at 10 uM after 1 hr by immunofluorescence method; type: cell-based; details: Chlorocebus sabaeus; procedure, shortened: as §2
Vero [29] = test: Inhibition of GBF1 M832L mutant in african green monkey Vero cells assessed as effect on betaCOP localization from golgi at 100 uM by immunofluorescence method; type: cell-based; details: Chlorocebus sabaeus
Vero [30] = test: Inhibition of GBF1-M832L mutant in african green monkey Vero cells assessed as Arf1 activation at 10 uM after 1 hr; type: cell-based; details: Chlorocebus sabaeus
Vero [31] = test: Inhibition of GBF1-M832L mutant in african green monkey Vero cells assessed as tsVSVG-GFP transport to plasma membrane at 10 uM by immunofluorescence method; type: cell-based; details: Chlorocebus sabaeus; procedure, shortened: as §5
Vero [32] = test: Inhibition of GBF1 in african green monkey Vero cells assessed as rapid COPI redistribution from golgi at 10 uM after 5 mins by immunofluorescence method; type: cell-based; details: Chlorocebus sabaeus
Vero [33] = test: Inhibition of GBF1 in african green monkey Vero cells overexpressing BIG1 assessed as punctate and diffuse distribution of medial-Golgi marker giantin from golgi at 10 uM after 1 hr by immunofluorescence method; type: cell-based; details: Chlorocebus sabaeus
Vero [34] = test: Inhibition of GBF1 in african green monkey Vero cells assessed as inhibition of StxB-SS retrogade transport from endosomes to TGN at 10 uM by immunofluorescence method; type: cell-based; details: Chlorocebus sabaeus
Vero [35] = test: Inhibition of GBF1 K844A mutant in african green monkey Vero cells mutant assessed as effect on change in golgi morphology at 10 uM after 1 hr by immunofluorescence method; type: cell-based; details: Chlorocebus sabaeus; procedure, shortened: as §2
Vero [36] = test: Inhibition of GBF1 in african green monkey Vero cells assessed as punctate and diffuse distribution of medial-Golgi marker giantin […] at 10 uM after 1 hr by immunofluorescence method; type: cell-based; details: Chlorocebus sabaeus
Vero [37] = test: Inhibition of GBF1 mediated NPY-GFP secretion in african green monkey Vero cells at 10 uM by immunofluorescence method; type: cell-based; details: Chlorocebus sabaeus
Vero [38] = test: Inhibition of GBF1 M832L mutant in african green monkey Vero cells assessed as effect on TGN46 localization from golgi at 100 uM by immunofluorescence method; type: cell-based; details: Chlorocebus sabaeus
Vero [39] = test: Inhibition of GBF1 in african green monkey Vero cells assessed as rapid AP-1 dispersal from golgi membranes at 10 uM after 5 mins by immunofluorescence method; type: cell-based; details: Chlorocebus sabaeus

`Fc1cc(F)c2c(c1)[C@H]1C=CC[C@H]1C(c1cccnc1)N2` (some centres undefined) [GOLGICIDE A] was tested, and the Activity (Vero [1]) was “inactive”, the inhibition (Vero [2]) was “Active” and the Activity (MDCK [3]) was “inactive”. The Activity (Vero [4]) was “Active”, the inhibition (Vero [5]) was “Active” and the IC50 (Vero [6]) was 3.3 µM. The inhibition (Vero [7]) was “inactive”, the inhibition (Vero [8]) was “Active” and the inhibition (Vero [9]) was 75%. For the same compound, the Activity (Vero [10]) was “inactive”, the inhibition (Vero [11]) was “inactive” and the inhibition (Vero [12]) was “Active”. For the same compound, the inhibition (Vero [13]) was “Active”, the inhibition (Vero [14]) was “Active” and the inhibition (Vero [15]) was “inactive”. For the same compound, the inhibition (Vero [16]) was “inactive”, the Activity (Vero [17]) was “inactive” and the inhibition (Vero [18]) was 34%. For the same compound, the inhibition (Vero [19]) was “inactive”, the inhibition (Vero [20]) was “Active” and the Activity (MDCK [21]) was “inactive”. The inhibition (Vero [22]) was “inactive”, the inhibition (Vero [23]) was “inactive” and the Activity (Vero [24]) was “inactive”. For the same compound, the inhibition (Vero [25]) was “Active”, the Activity (Vero [26]) was “inactive” and the inhibition (Vero [27]) was “Active”. For the same compound, the inhibition (Vero [28]) was “inactive”, the inhibition (Vero [29]) was “inactive” and the inhibition (Vero [30]) was “inactive”. For the same compound, the inhibition (Vero [31]) was “inactive”, the inhibition (Vero [32]) was “Active” and the inhibition (Vero [33]) was “inactive”. The inhibition (Vero [34]) was “Active”, the inhibition (Vero [35]) was “inactive” and the inhibition (Vero [36]) was “Active”. The inhibition (Vero [37]) was “Active”, the inhibition (Vero [38]) was “inactive” and the inhibition (Vero [39]) was “inactive”.
